Published values of several laboratories.
Lines come from different studies, so protocols differ.

N=C(CC(O)c1cc2c(F)cc(F)cc2c2cc(C(F)(F)F)ccc12)NCc1ccc(F)cc1 (stereo not drawn)
IC50 (Plasmodium falciparum; parasite growth, ELISA; 3D7; 72 h, blood stage): 1.11 µM

CCN(CC)CCOc1ccc2c(c1)C(=O)c1cc(OCCN(CC)CC)ccc1-2
IC50 (Plasmodium falciparum; parasite growth; DD2; drug-resistant strain, blood stage): 0.556 µM

N.N.[Cl][Pt][Cl]
IC50 (RS4-11; cell growth or viability, ATP luminescence; 72 h): 0.61 µM

CO[C@H]1C[C@H](O[C@@H]2/C(C)=C/C[C@@H]3C[C@@H](C[C@]4(CC[C@H](C)[C@@H](C5CCCCC5)O4)O3)OC(=O)[C@@H]3C=C(C)/C(=N/O)[C@H]4OC/C(=C\C=C\[C@@H]2C)[C@]43O)O[C@@H](C)[C@@H]1O
IC50 (Plasmodium falciparum; parasite growth; K1; drug-resistant strain, blood stage): 0.311 µM

N#Cc1ccc(NC(=N)CC(O)c2cc3c(F)cc(F)cc3c3cc(C(F)(F)F)ccc23)cc1 (stereo not drawn)
IC50 (Plasmodium falciparum; parasite growth, ELISA; 3D7; 72 h, blood stage): 0.0247 µM

CC(C)C[C@H](NC(=O)[C@H](CC(C)C)NC(=O)[C@H](CCCCN)NC(=O)[C@H](CCCCN)NC(=O)[C@H](CC(C)C)NC(=O)[C@H](CC(C)C)NC(=O)[C@H](CCCCN)NC(=O)[C@H](CCCCN)NC(=O)[C@H](CC(C)C)NC(=O)[C@H](CC(C)C)NC(=O)[C@H](CCCCN)NC(=O)[C@H](CCCCN)NC(=O)[C@H](CCC(=O)O)NC(=O)[C@@H](N)CC(C)C)C(N)=O
IC50 (HCCC9810; cell growth or viability, CCK-8): 6.96 µM

C[C@@H]1CC[C@H]2[C@@H](C)C(=O)O[C@@H]3O[C@@]4(C)CC[C@@H]1[C@]32OO4
IC50 (Plasmodium falciparum; parasite growth; K1; drug-resistant strain, blood stage): 0.0006 µM

COc1cc(NC(=N)CC(O)c2cc3c(F)cc(F)cc3c3cc(C(F)(F)F)ccc23)ccc1Br (stereo not drawn)
IC50 (Plasmodium falciparum; parasite growth, ELISA; 3D7; 72 h, blood stage): 0.0136 µM

CC(C)C[C@H](NC(=O)[C@H](CC(C)C)NC(=O)[C@H](CCCCN)NC(=O)[C@H](CCCCN)NC(=O)[C@H](CC(C)C)NC(=O)[C@H](CCC(=O)O)NC(=O)[C@H](CCCCN)NC(=O)[C@H](CCCCN)NC(=O)[C@H](CC(C)C)NC(=O)[C@H](CC(C)C)NC(=O)[C@H](CCCCN)NC(=O)[C@H](CCCCN)NC(=O)[C@H](CC(C)C)NC(=O)[C@@H](N)CC(C)C)C(N)=O
IC50 (HCCC9810; cell growth or viability, CCK-8): 24.6 µM

Cc1ccc(N(CC2=NCCN2)c2cccc(O)c2)cc1
IC50 (Plasmodium falciparum; parasite growth; K1; drug-resistant strain, blood stage): 189 µM

CCN1CCN(Cc2ccc(Nc3nc4ccc(Oc5ccnc(NC(=O)C6CCN(C)CC6)c5)cc4n3C)cc2C(F)(F)F)CC1
EC50 (Plasmodium falciparum; parasite growth, SYBR Green; DD2; blood stage): 0.116 µM

CC(C)C[C@H](NC(=O)[C@H](CCC(=O)O)NC(=O)[C@H](CCCCN)NC(=O)[C@H](CCCCN)NC(=O)[C@H](CC(C)C)NC(=O)[C@H](CC(C)C)NC(=O)[C@H](CCCCN)NC(=O)[C@H](CCCCN)NC(=O)[C@H](CC(C)C)NC(=O)[C@H](CC(C)C)NC(=O)[C@H](CCCCN)NC(=O)[C@H](CCCCN)NC(=O)[C@H](CC(C)C)NC(=O)[C@@H](N)CC(C)C)C(N)=O
IC50 (HCCC9810; cell growth or viability, CCK-8): 10.2 µM

COc1ccc2cc1Oc1ccc(cc1)C[C@H]1c3c(cc4c(c3Oc3cc5c(cc3OC)CCN(C)[C@@H]5C2)OCO4)CCN1C
IC50 (Plasmodium falciparum; parasite growth; DD2; drug-resistant strain, blood stage): 0.136 µM

N=C(CC(O)c1cc2c(F)cc(F)cc2c2cc(C(F)(F)F)ccc12)Nc1ccccc1I (stereo not drawn)
IC50 (Plasmodium falciparum; parasite growth, ELISA; 3D7; 72 h, blood stage): 0.0109 µM

CC(C)C[C@H](NC(=O)[C@H](CC(C)C)NC(=O)[C@H](CCCCN)NC(=O)[C@H](CCCCN)NC(=O)[C@H](CC(C)C)NC(=O)[C@H](CC(C)C)NC(=O)[C@H](CCCCN)NC(=O)[C@H](CCCCN)NC(=O)[C@H](CC(C)C)NC(=O)[C@H](CC(C)C)NC(=O)[C@H](CCCCN)NC(=O)[C@H](CCCCN)NC(=O)[C@H](CC(C)C)NC(=O)[C@@H](N)CCC(=O)O)C(N)=O
IC50 (HCCC9810; cell growth or viability, CCK-8): 8.87 µM
